From ChEMBL document CHEMBL1152917, “Benzothiophene piperazine and piperidine urea inhibitors of fatty acid amide hydrolase (FAAH)” (2009) come the findings set out here.

Test [1] addresses T1, Fatty-acid amide hydrolase 1 (Homo sapiens) (UniProt O00519).
T1 sequence (whole entry): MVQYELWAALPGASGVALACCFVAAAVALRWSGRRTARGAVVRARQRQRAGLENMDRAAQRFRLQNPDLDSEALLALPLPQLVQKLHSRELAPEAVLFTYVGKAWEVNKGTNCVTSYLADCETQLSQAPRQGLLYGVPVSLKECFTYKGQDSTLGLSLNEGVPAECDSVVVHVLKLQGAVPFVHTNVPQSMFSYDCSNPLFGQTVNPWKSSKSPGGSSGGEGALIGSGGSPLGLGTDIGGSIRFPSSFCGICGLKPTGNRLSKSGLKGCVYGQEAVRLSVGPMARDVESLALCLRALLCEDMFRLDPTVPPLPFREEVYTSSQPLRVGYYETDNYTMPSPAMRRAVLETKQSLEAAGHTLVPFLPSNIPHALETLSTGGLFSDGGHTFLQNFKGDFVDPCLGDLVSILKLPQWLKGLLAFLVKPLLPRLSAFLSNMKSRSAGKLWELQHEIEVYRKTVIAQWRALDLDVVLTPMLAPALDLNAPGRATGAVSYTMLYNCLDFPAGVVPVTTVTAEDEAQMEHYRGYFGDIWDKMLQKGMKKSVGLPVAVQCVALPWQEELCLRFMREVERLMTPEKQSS
The test is described as follows: Ratio of Kinact to Ki for histidine6-tagged human FAAH. In short, it runs like this: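 Human FAAH construct: aa 32–579, N-terminal transmembrane-deleted, N-terminal His6 tag, expressed in E. coli and purified to >95% by SDS–PAGE. Potency measured as kinact/Ki in a GDH-coupled FAAH assay in 384-well format. kobs was plotted against [I]; kinact/Ki came from the slope kinact/[Ki(1+[S]/Km)].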

Test [2] addresses T2, Fatty-acid amide hydrolase 1 (Rattus norvegicus) (UniProt P97612).
T2 sequence (whole entry): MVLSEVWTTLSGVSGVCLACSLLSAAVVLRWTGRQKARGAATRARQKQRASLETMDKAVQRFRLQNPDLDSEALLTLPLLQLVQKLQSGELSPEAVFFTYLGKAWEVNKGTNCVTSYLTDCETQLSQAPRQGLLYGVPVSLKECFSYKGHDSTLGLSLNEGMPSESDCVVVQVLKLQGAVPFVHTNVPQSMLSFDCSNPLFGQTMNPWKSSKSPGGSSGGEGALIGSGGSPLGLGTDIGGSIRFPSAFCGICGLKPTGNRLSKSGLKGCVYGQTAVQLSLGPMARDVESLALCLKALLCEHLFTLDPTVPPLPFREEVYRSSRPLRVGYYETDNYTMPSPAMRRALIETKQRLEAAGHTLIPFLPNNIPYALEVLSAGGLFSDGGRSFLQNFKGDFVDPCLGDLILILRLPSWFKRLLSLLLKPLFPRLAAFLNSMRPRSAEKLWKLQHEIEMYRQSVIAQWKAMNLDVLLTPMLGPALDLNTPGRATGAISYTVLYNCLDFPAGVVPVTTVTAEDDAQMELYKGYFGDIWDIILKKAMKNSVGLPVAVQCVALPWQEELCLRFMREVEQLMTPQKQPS
The test can be described thus: Ratio of Kinact to Ki for histidine6-tagged rat FAAH. Summed up: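 Rat FAAH construct: aa 30–579, N-terminal transmembrane-deleted, N-terminal His6 tag, E. coli-expressed and purified to >95% purity. Activity read by a GDH-coupled enzyme assay in 384-well plates. Second-order kinact/Ki was derived from the linear slope of kobs versus [I], correcting with (1+[S]/Km).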

The target of test [3] is T3, Fatty-acid amide hydrolase 1 (Mus musculus) (UniProt O08914).
T3 sequence (whole entry): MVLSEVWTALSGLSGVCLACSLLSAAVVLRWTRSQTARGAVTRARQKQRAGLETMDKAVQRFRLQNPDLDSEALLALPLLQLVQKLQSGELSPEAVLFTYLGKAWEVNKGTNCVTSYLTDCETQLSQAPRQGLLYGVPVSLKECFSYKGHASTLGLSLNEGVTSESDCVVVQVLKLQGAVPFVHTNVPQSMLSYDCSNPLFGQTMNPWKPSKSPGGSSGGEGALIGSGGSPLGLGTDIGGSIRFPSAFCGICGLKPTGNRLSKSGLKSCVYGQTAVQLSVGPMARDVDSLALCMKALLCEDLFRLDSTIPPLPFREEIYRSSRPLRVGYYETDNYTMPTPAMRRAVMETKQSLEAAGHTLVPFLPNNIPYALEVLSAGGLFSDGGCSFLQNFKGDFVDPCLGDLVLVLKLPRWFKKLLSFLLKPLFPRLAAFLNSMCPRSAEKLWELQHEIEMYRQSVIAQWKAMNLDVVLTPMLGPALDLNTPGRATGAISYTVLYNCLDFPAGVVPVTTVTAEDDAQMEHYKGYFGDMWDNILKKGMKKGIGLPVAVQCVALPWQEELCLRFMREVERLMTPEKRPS
The test can be described thus: Inhibition of histidine6-tagged FAAH from mouse liver proteomes at 10 to 100 uM. In short, it runs like this:
(§1)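 Competitive activity-based protein profiling with FP probe labeling of serine hydrolases. Proteomes used: soluble mouse liver, mouse kidney, human liver and human heart, plus human brain membrane. Compounds tested at 100 μM, reference at 10 and 100 μM. Inhibited bands were read by gel; FAAH and off-target labeling were judged by band loss.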

Test [4] deals with T3, Fatty-acid amide hydrolase 1 (Mus musculus). The test is described as follows: Inhibition of histidine6-tagged FAAH from mouse kidney proteomes at 10 to 100 uM. Format: tissue-based. Summed up:
as §1

In test [5] the target is T1, Fatty-acid amide hydrolase 1 (Homo sapiens). The test can be described thus: Inhibition of histidine6-tagged FAAH from human liver proteomes at 10 to 100 uM. Summed up: as §1
The target is the same in test [6]. The test is described as follows: Inhibition of histidine6-tagged FAAH from human heart proteomes at 10 to 100 uM. Summed up:
as §1

Test [7] shares this target. The test is described as follows: Inhibition of histidine6-tagged FAAH from human brain proteomes at 10 to 100 uM. Summed up: as §1
The test system of test [8] is Rattus norvegicus. The test is described as follows: Antihyperalgesic activity in complete Freund's adjuvant-induced rat inflammatory pain model assessed as reduction in mechanical allodynia after 4 hrs postdosing. Format: functional. In short, it runs like this: (§2)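 Rat CFA inflammatory pain model: complete Freund's adjuvant injected subcutaneously into hind paw plantar surface; testing at day 5 post-injection. Compound given ip at 3, 10 and 30 mg/kg; naproxen 10 mg/kg ip as reference. Mechanical paw weight threshold measured 4 h after dosing, compared with vehicle group; n = 8 rats/group.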

Test [9] relates to Rattus norvegicus. The test can be described thus: Antihyperalgesic activity in complete Freund's adjuvant-induced rat inflammatory pain model assessed as reduction in mechanical allodynia at 10 mg/kg, ip. The format is functional, organism-based. Details: dose 10 mg/kg. Summed up:
as §2

Structures are written as SMILES. Activity calls are given as the source filed them.

Turning to `Cc1c(CC2CCN(C(=O)Nc3cccnc3)CC2)sc2ccc(F)cc12`, the Ratio in test [1] worked out at 4470 M⁻¹ s⁻¹; in [2], 729 M⁻¹ s⁻¹. In addition, the inhibition result in test [3], in test [4], in test [5], in test [6] and in test [7] was “Active” in each case.

As for `NC(=O)c1cccc(-c2cccc(OC(=O)NC3CCCCC3)c2)c1`, the inhibition result in test [3], in [4], in [5], in test [6] and in test [7] was “Active” each time.

With `COc1ccc(NC(=O)N2CCN(Cc3sc4ccccc4c3C)CC2)cn1`, the Ratio in [1] is less than 10 M⁻¹ s⁻¹; in test [2], 1060 M⁻¹ s⁻¹. Further, the inhibition entry in test [3], in test [4], in [5], in [6] and in [7] was “Active” in each case. Also, the Activity entry in the test on Rattus norvegicus [8] is “Dose-dependent effect”. Moreover, the minimal effective dose in the test with Rattus norvegicus [8] (read-out: MED) came out at 10 mg/kg. The result with Rattus norvegicus [9] was Active.

`Cc1ccc(NC(=O)N2CCN(Cc3sc4ccccc4c3C)CC2)cn1`: the Ratio was 44 M⁻¹ s⁻¹ in test [1] and 390 M⁻¹ s⁻¹ in [2]. The inhibition entry in test [3], in test [4], in [5], in test [6] and in test [7] was “Active” each time.
